Source: ChEMBL document CHEMBL4610036, “Discovery of small molecule antagonists of chemokine receptor CXCR6 that arrest tumor growth in SK-HEP-1 mouse xenografts as a model of hepatocellular carcinoma” (Bioorg Med Chem Lett, 2020)
Active and inactive are the calls of the source. The calls are words filed in the database; no cut-off is given here.

Assays:
[1] = target: T1, C-X-C chemokine receptor type 6 (Homo sapiens, UniProt O00574); assay: Antagonist activity at Prolink-tagged human CXCR6 receptor assessed as inhibition of CXCL16-induced beta-arrestin recruitment by DiscoveRx cell based assay
Target sequence in this assay (O00574 whole entry): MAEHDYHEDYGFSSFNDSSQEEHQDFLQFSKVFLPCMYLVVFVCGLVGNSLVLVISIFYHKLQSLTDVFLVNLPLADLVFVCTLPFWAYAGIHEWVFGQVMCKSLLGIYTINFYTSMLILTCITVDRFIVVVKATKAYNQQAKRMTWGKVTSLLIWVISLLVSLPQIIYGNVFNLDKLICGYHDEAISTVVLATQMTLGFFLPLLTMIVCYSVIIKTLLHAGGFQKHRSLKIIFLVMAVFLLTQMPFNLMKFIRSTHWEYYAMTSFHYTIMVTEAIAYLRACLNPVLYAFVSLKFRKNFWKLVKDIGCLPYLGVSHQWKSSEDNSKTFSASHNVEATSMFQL

[2] = target: T1, C-X-C chemokine receptor type 6; assay: Antagonist activity at Prolink-tagged human CXCR6 receptor assessed as inhibition of CXCL16-induced beta-arrestin recruitment by DiscoveRx cell based assay relative to control; parameters: concentration or dose not given beside the values
In short: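 CXCR6 β-arrestin cells in assay media without G418/hygromycin, 800 cells/well, grown overnight at 37 °C; compounds added acoustically (DMSO ≤0.3%), then 20 nM CXCL16 (final) for 90 min at 37 °C. PathHunter luminescence read. Normalized between CXCL16-alone and no-ligand wells; four-parameter fit with Hill slope fixed at 1; at least two runs on different days, averaged pIC50 ± SD.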
Target sequence in this assay (O00574 whole entry, looked up): as the sequence (O00574 whole entry) above

[3] = target: T1, C-X-C chemokine receptor type 6; assay: Antagonist activity at Prolink-tagged human CXCR6 receptor assessed as inhibition of forskolin-induced cAMP accumulation by DiscoveRx cell based assay; format: functional
In short: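 Lance Ultra TR-FRET cAMP assay in CXCR6 β-arrestin cells, 500 cells/well in OptiMEM/2% FBS, grown overnight. Compound added, then forskolin (2.5 mM stock) in HBSS/HEPES/BSA/RO-20-1724 with or without 20 nM CXCL16, 30 min at room temperature. Eu-cAMP tracer and ULight anti-cAMP antibody added, read after 30 min. Curve fit with Hill slope 1; ≥2 independent runs.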
Target sequence in this assay (O00574 whole entry): as above

[4] = target: T1, C-X-C chemokine receptor type 6; assay: Antagonist activity at Prolink-tagged human CXCR6 receptor assessed as inhibition of forskolin-induced cAMP accumulation by DiscoveRx cell based assay relative to control; format: functional; parameters: concentration or dose not given beside the values
In short: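 CXCR6 β-arrestin cells in OptiMEM with 2% FBS, 500 cells/well, grown overnight; compounds added, then forskolin with 20 nM CXCL16 (stock concentrations) in HBSS/HEPES/BSA with RO-20-1724, 30 min at room temperature. cAMP read by LANCE Ultra TR-FRET after a further 30 min. Hill slope fixed at 1; at least two runs on different days, averaged pIC50 ± SD.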
Target sequence in this assay (O00574 whole entry, looked up): as the sequence (O00574 whole entry) above

[5] = target: T1, C-X-C chemokine receptor type 6; assay: Inhibition of CXCR6-mediated cell invasion in human SKHEP1 cells after 72 hrs by transwell assay; format: cell-based; conditions: SK-HEP1
In short: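 SK-HEP-1 cells, 100k/well in 0.2% FBS, seeded in upper chamber of a chemotaxis plate coated with matrigel (250 μg/ml). CXCL16 (0.6 μg/ml) in lower chamber; compound in both chambers. Kept at 37 °C, 5% CO2 and imaged hourly in IncuCyte. Migration quantified as confluence from phase-contrast images.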
Target sequence in this assay (O00574 whole entry, looked up): as the sequence (O00574 whole entry) above

[6] = target: T2, C-C chemokine receptor type 6 (Homo sapiens, UniProt P51684); assay: Antagonist activity at human CCR6
T2 sequence (P51684 whole entry): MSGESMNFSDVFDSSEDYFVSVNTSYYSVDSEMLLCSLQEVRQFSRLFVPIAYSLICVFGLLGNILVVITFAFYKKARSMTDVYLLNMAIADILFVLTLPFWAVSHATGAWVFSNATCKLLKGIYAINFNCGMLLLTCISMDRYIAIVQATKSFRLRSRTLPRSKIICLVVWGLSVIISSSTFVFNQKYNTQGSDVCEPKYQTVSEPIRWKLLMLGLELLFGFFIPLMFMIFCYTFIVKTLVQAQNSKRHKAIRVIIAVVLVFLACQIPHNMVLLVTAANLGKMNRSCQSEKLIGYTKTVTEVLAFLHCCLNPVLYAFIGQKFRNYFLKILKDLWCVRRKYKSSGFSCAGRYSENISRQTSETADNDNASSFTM

[7] = target: T3, C-X-C chemokine receptor type 5 (Homo sapiens, UniProt P32302); assay: Antagonist activity at human CXCR5
T3 sequence (P32302 whole entry): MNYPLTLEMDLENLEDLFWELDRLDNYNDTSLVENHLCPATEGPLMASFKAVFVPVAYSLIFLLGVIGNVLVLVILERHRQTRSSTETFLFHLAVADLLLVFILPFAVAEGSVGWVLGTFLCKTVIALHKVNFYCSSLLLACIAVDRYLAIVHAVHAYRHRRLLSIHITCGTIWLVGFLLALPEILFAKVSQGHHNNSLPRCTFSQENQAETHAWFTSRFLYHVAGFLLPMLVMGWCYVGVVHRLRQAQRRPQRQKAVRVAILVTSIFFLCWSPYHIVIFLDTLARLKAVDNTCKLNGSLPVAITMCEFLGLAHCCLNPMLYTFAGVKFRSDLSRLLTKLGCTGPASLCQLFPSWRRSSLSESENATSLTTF

[8] = target: C-X-C chemokine receptor type 4 (Homo sapiens, UniProt P61073); assay: Antagonist activity at human CXCR4
[9] = target: T4, C-X-C chemokine receptor type 6 (Mus musculus, UniProt Q9EQ16); assay: Antagonist activity at mouse CXCR6 by DiscoveRx cell based beta-arrestin assay
T4 sequence (Q9EQ16 whole entry): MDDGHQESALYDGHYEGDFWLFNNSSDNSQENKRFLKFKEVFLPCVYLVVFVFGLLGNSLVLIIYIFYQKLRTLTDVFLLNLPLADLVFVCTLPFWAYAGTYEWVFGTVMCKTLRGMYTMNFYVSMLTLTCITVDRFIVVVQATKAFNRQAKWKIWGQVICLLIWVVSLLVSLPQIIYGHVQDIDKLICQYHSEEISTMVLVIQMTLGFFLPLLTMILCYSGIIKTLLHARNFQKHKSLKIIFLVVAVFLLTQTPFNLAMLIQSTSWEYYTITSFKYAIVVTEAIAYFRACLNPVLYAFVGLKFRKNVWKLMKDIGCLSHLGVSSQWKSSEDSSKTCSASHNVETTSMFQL

C-X-C chemokine receptor type 4, sequence (P61073 whole entry): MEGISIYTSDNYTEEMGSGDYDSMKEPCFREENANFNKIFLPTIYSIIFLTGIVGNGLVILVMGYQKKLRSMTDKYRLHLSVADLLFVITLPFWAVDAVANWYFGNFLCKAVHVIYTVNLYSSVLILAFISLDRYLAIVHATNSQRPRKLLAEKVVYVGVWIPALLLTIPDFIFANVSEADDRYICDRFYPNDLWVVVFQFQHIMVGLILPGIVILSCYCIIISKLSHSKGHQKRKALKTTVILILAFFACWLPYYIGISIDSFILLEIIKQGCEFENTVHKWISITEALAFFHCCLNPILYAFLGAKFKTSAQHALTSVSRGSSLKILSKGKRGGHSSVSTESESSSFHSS

SMILES | IC50 [1] [µM] | inhibition ([2]; concentration not given here) [%] | IC50 [3] [µM] | inhibition ([4]; concentration not given here) [%] | inhibition [5] | IC50 [6] [µM] | IC50 [7] [µM] | IC50 [8] [µM] | IC50 [9] [µM] | inhibition [2] | inhibition [4]
COc1cc(C(=O)N[C@@H]2C[C@H]3CCC[C@@H](C2)N3Cc2nc3c(Cl)cccc3s2)cc(OC)c1OC | 0.13 | 103 | 0.9 | 95 | Active |  |  |  |  |  | 
COc1cc(C(=O)N[C@@H]2C[C@H]3CCC[C@@H](C2)N3CC(=O)Nc2ccccc2Cl)cc(OC)c1OC | 0.14 | 100 | 1.4 | 102 |  | > 80 | > 80 | > 80 | 18 |  | 
COc1cc(C(=O)N[C@@H]2C[C@H]3CCC[C@@H](C2)N3CCc2nc3ccccc3s2)cc(OC)c1OC | > 50 |  | > 50 |  |  |  |  |  |  | inactive | inactive
COc1ccc(C(=O)N[C@@H]2C[C@H]3CCC[C@@H](C2)N3CC(=O)Nc2ccc(Cl)cc2)cc1OC | > 40 |  | > 40 |  |  |  |  |  |  | inactive | inactive
COc1cc(C(=O)N[C@@H]2C[C@H]3CCC[C@@H](C2)N3CC(=O)Nc2ccc(F)cc2)cc(OC)c1OC | 5.8 | 100 | 30.7 | 90 |  |  |  |  |  |  | 
COc1cc(C(=O)N[C@H]2C[C@H]3CCC[C@@H](C2)N3CC(=O)Nc2ccccc2)cc(OC)c1OC | > 40 |  | 40.9 | 70 |  |  |  |  |  | inactive | 
COc1ccccc1NC(=O)CN1[C@@H]2CCC[C@H]1C[C@H](NC(=O)c1cc(OC)c(OC)c(OC)c1)C2 | 2.1 | 102 | 14.7 | 100 |  |  |  |  |  |  | 
O=C(CN1[C@@H]2CCC[C@H]1C[C@H](NC(=O)c1ccccc1)C2)Nc1ccccc1 | > 40 |  | > 80 |  | inactive |  |  |  |  | inactive | inactive
COc1cc(C(=O)N[C@@H]2C[C@H]3CCC[C@@H](C2)N3Cc2nc3cc(Cl)ccc3s2)cc(OC)c1OC | 0.17 | 100 | 3.2 | 90 |  |  |  |  |  |  | 
COc1cc(C(=O)N[C@@H]2C[C@H]3CCC[C@@H](C2)N3CC(=O)Nc2ccc(C)cc2)cc(OC)c1OC | 9.5 | 100 | > 40 |  |  |  |  |  |  |  | inactive
COc1cc(C(=O)N[C@@H]2C[C@H]3CCC[C@@H](C2)N3Cc2nc3ccc(Cl)cc3s2)cc(OC)c1OC | 0.27 | 103 | 14 | 83 |  |  |  |  |  |  | 
COc1cc(C(=O)N[C@@H]2C[C@H]3CCC[C@@H](C2)N3Cc2nc3c(Br)cccc3s2)cc(OC)c1OC | 0.08 | 102 | 1 | 91 |  |  |  |  |  |  | 
COc1cccc(C(=O)N[C@@H]2C[C@H]3CCC[C@@H](C2)N3CC(=O)Nc2ccc(Cl)cc2)c1 | > 40 |  | 14.5 | 87 |  |  |  |  |  | inactive | 
COc1cc(C(=O)N[C@@H]2C[C@H]3CCC[C@@H](C2)N3CC(=O)Nc2cccc(F)c2)cc(OC)c1OC | 0.84 | 104 | 8.5 | 103 |  |  |  |  |  |  | 
COc1cc(C(=O)N[C@@H]2C[C@H]3CCC[C@@H](C2)N3Cc2c[nH]c3ccccc23)cc(OC)c1OC | > 50 |  | > 50 |  |  |  |  |  |  | inactive | inactive
COc1cc(OC)cc(C(=O)N[C@@H]2C[C@H]3CCC[C@@H](C2)N3CC(=O)Nc2ccc(Cl)cc2)c1 | > 40 |  | > 40 |  |  |  |  |  |  | inactive | inactive
COc1cc(C(=O)NC2CCN(CC(=O)Nc3ccccc3)CC2)cc(OC)c1OC | > 40 |  | > 40 |  |  |  |  |  |  | inactive | inactive
COc1cc(C(=O)N[C@@H]2C[C@H]3CCC[C@@H](C2)N3Cc2cc3ccccc3s2)cc(OC)c1OC | 0.9 | 93 | 25 | 49 |  |  |  |  |  |  | 
COc1ccc(NC(=O)CN2[C@@H]3CCC[C@H]2C[C@H](NC(=O)c2cc(OC)c(OC)c(OC)c2)C3)cc1 | 19 | 76 | > 40 |  |  |  |  |  |  |  | inactive
COc1ccc(CN2[C@@H]3CCC[C@H]2C[C@H](NC(=O)c2cc(OC)c(OC)c(OC)c2)C3)cc1 | > 50 |  | > 50 |  |  |  |  |  |  | inactive | inactive
